Results on five compounds are retold here after ChEMBL document CHEMBL1833961, “Homology modeling in tandem with 3D-QSAR analyses: a computational approach to depict the agonist binding site of the human CB2 receptor” (Eur J Med Chem, 2011).

Format in all cases: cell-based
For test [1], the target named is T1, Cannabinoid receptor 1 (Homo sapiens, UniProt P21554). Kind of test: Displacement of [3H]-CP-55,940 from human CB1 receptor expressed in human HEK293 cells after 90 mins by radioligand assay. A digest of the protocol: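 Membranes from HEK-293 cells transfected with human recombinant CB1 (Bmax 2.5 pmol/mg protein) were incubated with 0.14 nM [3H]-CP-55,940 (Kd 0.18 nM) and increasing compound concentrations for 90 min at 30 °C. Nonspecific binding was defined with 10 uM WIN 55212-2. Ki was calculated from IC50 by Cheng–Prusoff.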
(Displacement assays read how much labelled ligand stays bound in the presence of the test substance.)

Test [2] addresses T1, Cannabinoid receptor 1. As to the kind of experiment: Displacement of [3H]-CP-55,940 from human CB1 receptor expressed in human HEK293 cells at 10 uM after 90 mins by radioligand assay. A digest of the protocol:
(§1)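 Percent displacement of [3H]-CP 55,940 (0.5 nM) from human recombinant CB1 in HEK-293 cell membranes (Bmax 2.5 pmol/mg protein), with a single inhibitor concentration of 1 or 10 µM. Incubation was 90 min at 30 °C, and nonspecific binding was defined with 10 uM WIN 55212-2.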

The target in test [3] is T2, Cannabinoid receptor 2 (Homo sapiens, UniProt P34972). As to the kind of experiment: Displacement of [3H]-WIN 55,212-2 from human CB2 receptor expressed in human HEK293 cells after 90 mins by radioligand assay.
The target in test [4] is T2, Cannabinoid receptor 2. As to the kind of experiment: Displacement of [3H]-WIN 55,212-2 from human CB2 receptor expressed in human HEK293 cells at 10 uM after 90 mins by radioligand assay.
Test [5] concerns the target T1, Cannabinoid receptor 1. As to the kind of experiment: Displacement of [3H]-CP-55,940 from human CB1 receptor expressed in human HEK293 cells at 1 uM after 90 mins by radioligand assay. Put shortly: as §1
For test [6], the target named is T2, Cannabinoid receptor 2. Kind of test: Displacement of [3H]-WIN 55,212-2 from human CB2 receptor expressed in human HEK293 cells at 1 uM after 90 mins by radioligand assay.

T1 sequence (P21554 whole entry): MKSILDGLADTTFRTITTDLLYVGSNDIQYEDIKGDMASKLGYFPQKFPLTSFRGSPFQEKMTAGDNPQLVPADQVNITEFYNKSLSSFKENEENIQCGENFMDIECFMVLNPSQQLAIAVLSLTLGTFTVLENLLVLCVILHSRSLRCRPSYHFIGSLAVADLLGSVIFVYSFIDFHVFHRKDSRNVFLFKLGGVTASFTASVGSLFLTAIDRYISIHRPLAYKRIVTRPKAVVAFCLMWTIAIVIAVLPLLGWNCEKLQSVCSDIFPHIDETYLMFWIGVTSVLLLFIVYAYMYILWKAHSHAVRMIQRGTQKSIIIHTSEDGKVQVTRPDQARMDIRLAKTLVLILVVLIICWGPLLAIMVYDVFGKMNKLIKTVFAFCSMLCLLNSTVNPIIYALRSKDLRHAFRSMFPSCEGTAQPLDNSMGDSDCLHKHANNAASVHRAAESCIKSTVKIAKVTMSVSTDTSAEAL
T2 sequence (P34972 whole entry): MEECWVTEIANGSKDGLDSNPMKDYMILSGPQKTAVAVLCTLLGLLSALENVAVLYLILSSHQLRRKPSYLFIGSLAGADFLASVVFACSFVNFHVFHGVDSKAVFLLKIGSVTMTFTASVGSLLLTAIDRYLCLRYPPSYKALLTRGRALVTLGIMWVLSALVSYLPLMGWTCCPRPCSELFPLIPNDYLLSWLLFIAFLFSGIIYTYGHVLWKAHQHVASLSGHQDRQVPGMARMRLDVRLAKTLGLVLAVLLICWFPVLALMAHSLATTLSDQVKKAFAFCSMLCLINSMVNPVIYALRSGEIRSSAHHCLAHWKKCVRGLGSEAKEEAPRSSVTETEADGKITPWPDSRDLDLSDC

Take `CCOC(=O)/C(=C/c1cn(CCN2CCCCC2)c2ccccc12)C(=O)c1ccccc1`: the IC50 was more than 10 µM in test [1] and 5.48 µM in test [3]. Moreover, the Ki is more than 10 µM in test [1] and 1390 nM in test [3] (read-out: Ki). In addition, the Activity in test [2] was determined as 25.1%; in test [4], 70.8%.
As for `CCOC(=O)/C(=C/c1cn(CCN2CCOCC2)c2ccccc12)C(=O)c1ccccc1`, the values for the IC50 in test [1] and in test [3] were more than 10 µM and 6.22 µM, respectively. Besides, the Ki in test [1] is more than 10 µM; in test [3] (read-out: Ki), 1580 nM. Besides, the Activity is 43.2% in test [2] and 66% in test [4].
Turning to `N#C/C(=C\c1cn(CCN2CCCCC2)c2ccccc12)S(=O)(=O)c1ccccc1`, the values for the Activity in test [2] and in test [4] were 83% and 101%, respectively. In test [3] (read-out: Ki), the Ki was found to be 7.5 nM.
Consider `CC1(C)C(C(=O)c2cn(CC3CCOCC3)c3c(CC4CCOCC4)c4c(cc23)OCO4)C1(C)C`, for which the Ki in test [3] (read-out: pKi (converted)) is 1.02 nM.
As to `N#C/C(=C\c1cn(CCN2CCOCC2)c2ccccc12)S(=O)(=O)c1ccccc1`, the values for the IC50 in test [1] and in test [3] were 0.155 µM and 0.0401 µM, respectively. Moreover, the Ki in test [1] was found to be 0.062 µM; in test [3] (read-out: Ki), 10.2 nM. Also, the Activity in test [5] came to 85%; in test [6], 95.9%.

What is called IC50 is the midpoint of a concentration-inhibition curve.
